# Experiments:
# Format in all cases: functional, cell-based
# HeLa [1] = test: Growth inhibition of human HeLa cells measured after 96 hrs by sulforhodamine B assay
# Procedure, shortened: (§1)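 Exposed 96 h to varying compound concentrations in 0.5% DMSO. Cell protein measured by sulforhodamine B; IC50 = concentration halving the increase in cell protein versus untreated cultures.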
# HeLa [2] = test: Growth inhibition of human HeLa cells over expressing beta3-tubulin measured after 96 hrs by sulforhodamine B assay; procedure, shortened: as §1
# OVCAR-8 = test: Growth inhibition of human OVCAR8 cells measured after 96 hrs by sulforhodamine B assay; conditions: OVCAR-8, 96 h
# NCI/ADR-RES = test: Growth inhibition of human NCI/ADR-RES cells over expressing Pgp measured after 96 hrs by sulforhodamine B assay
structure (smiles),measurement,setting,value
CC(=O)O[C@H]1C(=O)[C@@]2(C)[C@H]([C@H](OC(=O)c3ccccc3)[C@]3(O)C[C@H](OC(=O)[C@H](O)[C@@H](NC(=O)c4ccccc4)c4ccccc4)C(C)=C1C3(C)C)[C@]1(OC(C)=O)CO[C@@H]1C[C@@H]2O [PACLITAXEL],IC50,HeLa [1],5.3 nM
same,IC50,HeLa [2],16 nM
same,IC50,OVCAR-8,5 nM
same,IC50,NCI/ADR-RES,2500 nM
